Series [1] can be described thus: Selectivity index, ratio of CC50 for human Huh-luc/neo7 cells to EC50 for HCV.
Series [2] in a line: Cytotoxicity against human HuH7 cells expressing luc/neo after 72 hrs by MTT assay. It counts as cell-based, Huh-7. In general terms: Tetrazolium assays rely on reduction of a dye to a coloured formazan, in cell work by metabolically active cells.
A further series has as its system Hepatitis C virus. The series is described as follows: Antiviral activity against HCV in human Huh-luc/neo7 cells after 72 hrs by luciferase reporter gene assay. It counts as functional, organism-based, Hepacivirus hominis. An outline of the steps:
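Huh7 cells persistently carrying full-genome HCV replicon treated with compound (e.g., 0, 1, 5, 25, 125 µM) for 72 h; replicon translation/replication read as firefly luciferase activity; EC50 from dose-response.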

Series [3] has as its system Enterovirus C. The experiment in a line: Antiviral activity against poliovirus infected in human RD cells assessed as destruction of RD cell monolayer pretreated at 125 uM for 72 hrs followed by viral infection and compound treatment at 250 uM for 7 hrs by light microscopy. It counts as functional, cell-based. Put shortly: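 RD cells were pretreated with compound for 72 h at 125, then infected with poliovirus at an MOI of ~20 or ~600 PFU/cell and incubated at 250 for 7 h. The integrity of the cell monolayer was examined by light microscopy right after infection or at 7 h.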

The test system of series [4] is Enterovirus C. The series is described as follows: Antiviral activity against poliovirus infected in human RD cells assessed as nuclear alteration pretreated at 125 uM for 72 hrs followed by viral infection and compound treatment at 250 uM for 7 hrs by Hoechst 33342 staining-based fluorescence microscopy. It counts as functional, cell-based. Put shortly: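 RD cells were pretreated with compound for 72 h at 125, then infected with poliovirus at an MOI of ~20 or ~600 PFU/cell and held at 250 for 7 h. Nuclear DNA was stained with Hoechst33342, and nuclear alterations were scored by fluorescence microscopy right after infection or at 7 h.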

Series [5] concerns RD. The series is described as follows: Cytotoxicity against human RD cells assessed as cell density incubated at 125 uM for 72 hrs and at 250 uM for 7 hrs by light transmission spectroscopy relative to vehicle-treated control. It counts as cell-based. Put shortly: (§1)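 RD cells incubated 72 h at 125 µM, then 7 h more at 250 µM (time of PV reproduction cycle); monolayer density by light transmission imaging and nuclear morphology by fluorescence microscopy after Hoechst 33342 DNA staining, compared with untreated controls.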

For series [6], the system named is RD. The experiment in a line: Cytotoxicity against human RD cells assessed as morphological changes incubated at 125 uM for 72 hrs and at 250 uM for 7 hrs by Hoechst 33342 staining-based fluorescence microscopy. It counts as cell-based. An outline of the steps: as §1

Each structure is given as a SMILES string. Calls of active or inactive are those of the source. No cut-off for these calls is given here. A value given as a limit tells only on which side of the number the result lay.

One may read the CC50 as the concentration giving 50% cytotoxicity. As a reminder, the EC50 is the concentration at which the effect is half-maximal.

Take `O=C(NO)c1ccc(Cl)cc1`: the “Ratio CC50/EC50” value in series [1] worked out at 18. In series [2], this molecule displayed a CC50 at 72 h of 55 µM. The same molecule registered an EC50 with Hepatitis C virus of 3 µM.
For `O=C(NO)c1ccccc1Cl`, the “Ratio CC50/EC50” value in series [1] was 165. Further, in series [2], the CC50 at 72 h came out at 330 µM. Further, the EC50 in the series with Hepatitis C virus was found to be 2 µM.
For `O=C(NO)c1cc([N+](=O)[O-])ccc1O` the same measures were above 6, above 1000 µM and 160 µM.
Take `COc1ccc([N+](=O)[O-])cc1C(=O)NO`: in series [1], the “Ratio CC50/EC50” value is on record as 120. For the same molecule, the CC50 at 72 h in series [2] amounted to 350 µM. In the series with Hepatitis C virus, this molecule returned an EC50 of 3 µM.
On to `Cc1cc(Br)ccc1C(=O)NO`, for which the “Ratio CC50/EC50” value in series [1] came out at 240. Also, the CC50 at 72 h in series [2] worked out at 120 µM. The molecule further yielded an EC50 with Hepatitis C virus of 0.5 µM.
The matching figures for `COc1ccc(C(=O)NO)cc1`: 15, 180 µM and 12 µM.
Consider `Cc1ccccc1C(=O)NO`, for which the “Ratio CC50/EC50” value in series [1] is on record as 8. This molecule also gave a 50% cytotoxic concentration (CC50) at 72 h in series [2] of 650 µM. Moreover, the EC50 with Hepatitis C virus came to 85 µM.
With `COCc1ccccc1C(=O)NO`, the “Ratio CC50/EC50” value in series [1] was above 6. This molecule registered a CC50 at 72 h in series [2] above 1000 µM. In the series on Hepatitis C virus, this molecule yielded an EC50 of 170 µM.
Turning to `O=C(NO)c1ccccc1[N+](=O)[O-]`, the “Ratio CC50/EC50” value in series [1] came out at 55. The CC50 at 72 h in series [2] stood at 55 µM. For the same molecule, a half-maximal response in the series with Hepatitis C virus (EC50) required 1 µM.
For the molecule `O=C(NO)c1ccc([N+](=O)[O-])cc1`, the “Ratio CC50/EC50” value in series [1] worked out at 23. Also, the CC50 at 72 h in series [2] came to 70 µM. In the series on Hepatitis C virus, this molecule had an EC50 of 3 µM.
Turning to `O=C(NO)c1ccccc1OCCOc1ccccc1C(=O)NO`, in series [1], the “Ratio CC50/EC50” value was above 23. In series [2], the CC50 at 72 h is above 800 µM. This molecule also gave an EC50 in the series with Hepatitis C virus of 35 µM.
`COc1ccccc1/C(N)=N/O`: the CC50 at 72 h in series [2] is above 800 µM. The same molecule registered an EC50 with Hepatitis C virus above 300 µM.
As to `COc1ccccc1C(=O)N(C)O`, the CC50 at 72 h in series [2] is above 800 µM. The EC50 in the series on Hepatitis C virus was above 300 µM.
Regarding `O=C(NO)c1ccccc1Br`, in series [1], the “Ratio CC50/EC50” value is on record as 90. The molecule also returned a CC50 at 72 h in series [2] of 270 µM. Besides, in the series on Hepatitis C virus, the EC50 was 3 µM.
Turning to `O=C(NO)c1cccc(Cl)c1`, in series [1], the “Ratio CC50/EC50” value was found to be 12. The molecule further returned a CC50 at 72 h in series [2] of 120 µM. This molecule also displayed an EC50 in the series on Hepatitis C virus of 10 µM.
The molecule `CONC(=O)c1ccccc1` registered a CC50 at 72 h in series [2] above 800 µM. In the series on Hepatitis C virus, this molecule had an EC50 above 300 µM.
`NC(=O)c1ccccc1O` [SALICYLAMIDE] showed a CC50 at 72 h in series [2] above 800 µM. The molecule also returned a concentration for a half-maximal effect (EC50) in the series on Hepatitis C virus above 300 µM.
Consider `Cc1cccc(C(=O)NO)c1`, for which the “Ratio CC50/EC50” value in series [1] worked out at 17. Also, the CC50 at 72 h in series [2] was determined as 340 µM. In the series with Hepatitis C virus, this molecule yielded an EC50 of 20 µM.
Turning to `O=C(NO)c1ccccc1F`, the “Ratio CC50/EC50” value in series [1] turned out to be 20. This molecule yielded a CC50 at 72 h in series [2] of 300 µM. In addition, the EC50 with Hepatitis C virus is 15 µM.
For `O=C(NO)c1ccc(Br)cc1`, the “Ratio CC50/EC50” value in series [1] is recorded as 13. In series [2], this molecule displayed a CC50 at 72 h of 25 µM. In addition, the EC50 in the series on Hepatitis C virus worked out at 2 µM.
Turning to `COc1cccc(C(=O)NO)c1`, in series [1], the “Ratio CC50/EC50” value worked out at 8. In addition, the CC50 at 72 h in series [2] was found to be 570 µM. For the same molecule, it took 70 µM to reach a half-maximal effect in the series with Hepatitis C virus (EC50).
The matching figures for `O=C(NO)c1ccc(Cl)cc1Cl`: 175, 140 µM and 0.8 µM.
With `Cc1ccc(C(=O)NO)c(Cl)c1`, the “Ratio CC50/EC50” value in series [1] was determined as 93. In series [2], this molecule displayed a CC50 at 72 h of 140 µM. For the same molecule, in the series on Hepatitis C virus, a half-maximal effect (EC50) was put at 1.5 µM.
As for `CN(O)C(=O)c1ccccc1O`, the result in the series with Enterovirus C [3] and with Enterovirus C [4] was inactive. The same molecule showed a CC50 at 72 h in series [2] above 800 µM. In the series on Hepatitis C virus, this molecule displayed an EC50 above 300 µM. In addition, the Activity result in the series with RD [5] and with RD [6] was “Non-toxic” each time.
Regarding `COc1ccccc1C(N)=O`, the CC50 at 72 h in series [2] was above 800 µM. The same molecule showed an EC50 in the series with Hepatitis C virus above 300 µM.
With `COc1cccc(OC)c1C(=O)NO`, in series [1], the “Ratio CC50/EC50” value is given as above 16. The molecule further gave a CC50 at 72 h in series [2] above 800 µM. Further, the half-maximal effective concentration (EC50) in the series with Hepatitis C virus was 50 µM.
With `O=C(NO)c1cccc(Br)c1`, the “Ratio CC50/EC50” value in series [1] was 26. This molecule returned a CC50 at 72 h in series [2] of 310 µM. Further, in the series on Hepatitis C virus, the EC50 came out at 12 µM.
As for `CONC(=O)c1ccccc1OC`, the CC50 at 72 h in series [2] is above 800 µM. In the series with Hepatitis C virus, this molecule had an EC50 above 300 µM.
As for `CCCCOc1ccccc1C(=O)NO`, the “Ratio CC50/EC50” value in series [1] was 38. The same molecule showed a CC50 at 72 h in series [2] of 380 µM. Besides, the 50% effective concentration (EC50) in the series on Hepatitis C virus was determined as 10 µM.
Turning to `O=C(NO)c1cccc([N+](=O)[O-])c1`, the “Ratio CC50/EC50” value in series [1] is listed as 32. The same molecule returned a CC50 at 72 h in series [2] of 160 µM. The same molecule gave an EC50 in the series with Hepatitis C virus of 5 µM.
With `NC(=NO)c1ccccc1` [BENZAMIDOXIME], the CC50 at 72 h in series [2] is above 800 µM. Further, it took 270 µM to reach a half-maximal effect in the series with Hepatitis C virus (EC50).
The molecule `CONC(=O)c1ccccc1O` gave a CC50 at 72 h in series [2] above 800 µM. In the series on Hepatitis C virus, this molecule registered an EC50 above 300 µM.
Consider `COc1cc(C)ccc1C(=O)NO`, for which, in series [1], the “Ratio CC50/EC50” value amounted to 60. In series [2], this molecule returned a CC50 at 72 h of 900 µM. The response in the series on Hepatitis C virus was half-maximal at 15 µM (EC50).
`Cc1ccc(C(=O)NO)cc1`: the “Ratio CC50/EC50” value in series [1] amounted to 14. The CC50 at 72 h in series [2] was 110 µM. In the series with Hepatitis C virus, this molecule gave an EC50 of 8 µM.
With `COc1ccc(C)cc1C(=O)NO`, the “Ratio CC50/EC50” value in series [1] is reported as 80. This molecule also registered a CC50 at 72 h in series [2] of 800 µM. For the same molecule, the response in the series with Hepatitis C virus was half-maximal at 10 µM (EC50).
On to `CN(O)C(=O)c1ccccc1`, for which the CC50 at 72 h in series [2] was 400 µM. This molecule also gave an EC50 with Hepatitis C virus of 65 µM.
Turning to `N/C(=N\O)c1ccccc1O`, the CC50 at 72 h in series [2] came out at 500 µM. The same molecule yielded an EC50 with Hepatitis C virus of 140 µM.

For the origin of these results see ChEMBL document CHEMBL2434962, “Benzohydroxamic acids as potent and selective anti-HCV agents” (Bioorg Med Chem Lett, 2013).
